Measurements taken from ChEMBL document CHEMBL3244406, “11,12-Secoprostaglandins. 5. 8-Acetyl- or 8-(1-hydroxyethyl)-12-hydroxy-13-aryloxytridecanoic acids and sulfonamide isosteres as inhibitors of platelet aggregation” (1978).
Active and inactive are the calls of the source. No cut-off for these calls is given here.

Columns and labels:
[1] = (§1) Induction of prostaglandin-like activity in CD-1 mouse ovary assessed as fold increase in [14C]-cAMP formation using ATP-[14C] substrate at 100 ug/ml after 30 mins incubation by PG assay; format: functional, Female gonad
Platelet [2] = experiment: Inhibition of bovine collagen-induced platelet aggregation isolated from po treated Hartley guinea pig after 1 hr treatment; format: functional; settings: Cavia porcellus
Method in brief: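 Male Hartley guinea pigs (0.6-1.1 kg) dosed orally, suspended in 5 ml/kg EtOH-H2O Emulphor, three animals at each of three doses plus vehicle controls. Cardiac-puncture blood taken 1 h later, pooled per group, PRP spun at 200g for 10 min, platelets matched with PPP.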

Mus musculus [3] = organism: Mus musculus; experiment: (§2) Induction of prostaglandin-like activity in CD-1 mouse ovary assessed as fold increase in [14C]-cAMP formation using ATP-[14C] substrate at 25 ug/ml after 30 mins incubation by PG assay; format: functional; settings: Female gonad
[4] = (§3) Induction of prostaglandin-like activity in CD-1 mouse ovary assessed as fold increase in [14C]-cAMP formation using ATP-[14C] substrate at 10 ug/ml after 30 mins incubation by PG assay; format: functional, Female gonad
[5] = as §2; format: functional, Female gonad
Mus musculus [6] = organism: Mus musculus; experiment: as §1; format: functional; settings: Female gonad
Mus musculus [7] = organism: Mus musculus; experiment: as §3; format: functional; settings: Female gonad
Platelet [8] = experiment: Inhibition of bovine collagen-induced platelet aggregation isolated from ip treated Hartley guinea pig after 1 hr treatment; format: functional; settings: Cavia porcellus

Row | Structure (SMILES) | fold change (FC) [1] | ED50 (Platelet [2]) | Activity (Mus musculus [3]) | fold change (FC) [4] | fold change (FC) [5] | Activity (Mus musculus [6]) | Activity (Mus musculus [7]) | ED50 (Platelet [8])
1 | CS(=O)(=O)N(CCCCCCC(=O)O)CCCC(O)COc1ccccc1 (configuration not stated) | 3 | 1 mg/kg | inactive | – | – | – | – | –
2 | Cc1ccc(OCC(O)CCCN(CCCCCCC(=O)O)S(C)(=O)=O)cc1 (configuration not stated) | 16 | 5 mg/kg | – | 4 | 11 | – | – | –
3 | CC(O)C(CCCCCCC(=O)O)CCCC(O)COc1ccc(C(F)(F)F)cc1 (configuration not stated) | – | 1 mg/kg | inactive | – | – | inactive | – | –
4 | CC(=O)C(CCCCCCC(=O)O)CCCC(O)COc1ccc(F)cc1 (configuration not stated) | 4 | 0.5 mg/kg | inactive | – | – | – | – | –
5 | CS(=O)(=O)N(CCCCCCC(=O)O)CCCC(O)COc1cccc(Cl)c1 (configuration not stated) | 5 | 1 mg/kg | inactive | – | – | – | – | –
6 | CC(O)C(CCCCCCC(=O)O)CCCC(O)COc1ccc(F)cc1 (configuration not stated) | 3 | 1 mg/kg | inactive | – | – | – | – | –
7 | CC(=O)C(CCCCCCC(=O)O)CCCC(O)COc1ccc(C(C)(C)C)cc1 (configuration not stated) | – | 10 mg/kg | inactive | – | – | inactive | – | –
8 | CC(=O)C(CCCCCCC(=O)O)CCCC(O)COc1cccc(C(F)(F)F)c1 (configuration not stated) | – | > 10 mg/kg | inactive | – | – | inactive | – | –
9 | CC(=O)Oc1ccccc1C(=O)O [ASPIRIN] | – | 4.5 mg/kg | – | – | – | – | – | –
10 | CC(=O)C(C/C=C\CCCC(=O)O)CCCC(O)COc1ccc(F)cc1 (configuration not stated) | 2 | 0.09 mg/kg | inactive | – | – | – | – | –
11 | CC(O)C(C/C=C\CCCC(=O)O)CCCC(O)COc1ccc(F)cc1 (configuration not stated) | 3 | 0.12 mg/kg | inactive | – | – | – | – | –
12 | CC(O)C(CCCCCCC(=O)O)CCCC(O)COc1ccccc1F (configuration not stated) | – | 7.5 mg/kg | inactive | – | – | inactive | – | –
13 | CC(O)C(CCCCCCC(=O)O)CCCC(O)COc1cccc(Cl)c1 (configuration not stated) | 2 | 7.5 mg/kg | inactive | – | – | – | – | –
14 | CS(=O)(=O)N(CCCCCCC(=O)O)CCCC(O)COc1ccccc1F (configuration not stated) | – | 0.15 mg/kg | inactive | – | – | inactive | – | –
15 | CS(=O)(=O)N(CCCCCCC(=O)O)CCCC(O)COc1cccc(F)c1 (configuration not stated) | 4 | 1 mg/kg | – | – | 2 | – | – | –
16 | CS(=O)(=O)N(CCCCCCC(=O)O)CCCC(O)COc1ccc(Cl)cc1 (configuration not stated) | 31 | 10 mg/kg | – | 8 | 21 | – | – | –
17 | CC(O)C(CC#CCCCC(=O)O)CCCC(O)COc1ccc(F)cc1 (configuration not stated) | 2 | 0.04 mg/kg | inactive | – | – | – | – | –
18 | CS(=O)(=O)N(CCCCCCC(=O)O)CCCC(O)CS(=O)(=O)c1ccc(F)cc1 (configuration not stated) | 3 | > 10 mg/kg | inactive | – | – | – | – | –
19 | COc1ccc(OCC(O)CCCN(CCCCCCC(=O)O)S(C)(=O)=O)cc1 (configuration not stated) | 16 | > 10 mg/kg | – | – | 3 | – | inactive | –
20 | CS(=O)(=O)N(CCCCCCC(=O)O)CCCC(O)COc1ccc(F)cc1 (configuration not stated) | 11 | 0.04 mg/kg | – | 2 | 7 | – | – | –
21 | CC(=O)C(CCCCCCC(=O)O)CCCC(O)COc1ccccc1O (configuration not stated) | – | 5 mg/kg | inactive | – | – | inactive | – | –
22 | CCCCCC(O)CCCC(CCCCCCC(=O)O)C(C)=O (mixture of isomers) | 23 | 6.5 mg/kg | – | 11 | 14 | – | – | –
23 | CS(=O)(=O)N(C/C=C\CCCC(=O)O)C/C=C/C(O)COc1cccc(C(F)(F)F)c1 (configuration not stated) | – | 5 mg/kg | inactive | – | – | inactive | – | –
24 | CC(=O)C(CC#CCCCC(=O)O)CCCC(O)COc1ccc(F)cc1 (configuration not stated) | – | 0.25 mg/kg | inactive | – | – | inactive | – | –
25 | CCCCCC(O)CCCN(CCCCCCC(=O)O)S(C)(=O)=O (racemic) | 61 | 6 mg/kg | – | 40 | 56 | – | – | –
26 | CS(=O)(=O)N(CCCCCCC(=O)O)CCCC(O)CSc1ccc(F)cc1 (configuration not stated) | 18 | 6 mg/kg | – | 6 | 14 | – | – | –
27 | CC(=O)C(CCCCCCC(=O)O)CCCC(O)COc1ccccc1OCc1ccccc1 (configuration not stated) | – | > 10 mg/kg | inactive | – | – | inactive | – | –
28 | CS(=O)(=O)N(C/C=C\CCCC(=O)O)C/C=C/C(O)COc1ccc(F)cc1 (configuration not stated) | 11 | 0.01 mg/kg | – | 2 | 4 | – | – | –
29 | CCCCC[C@H](O)/C=C/[C@H]1[C@H](O)CC(=O)[C@@H]1CCCCCCC(=O)O [ALPROSTADIL] | – | – | – | 60 | – | – | – | 0.02 mg/kg
